Experimental data from ChEMBL document CHEMBL3286372, “Design, synthesis and structure-activity relationship of novel semi-synthetic flavonoids as antiproliferative agents” (2014).

Tests used:
[1] = Growth inhibition of human HOP92 cells at 10 uM after 48 hrs by sulforhodamine B assay relative to control; assay type: functional; conditions: HOP-92, 48 h, read-out: GI
Method in brief: (§1)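 NCI-60 primary screen at a single dose of 10 µM with 48 h continuous exposure. Growth or viability read by sulforhodamine B protein staining and expressed as percent growth inhibition versus untreated cells.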

M14 = assay: Growth inhibition of human M14 cells at 10 uM after 48 hrs by sulforhodamine B assay relative to control; assay type: functional; conditions: M14, 48 h, read-out: GI; method in brief: as §1
Mus musculus [2] = assay: Decrease in cyclin D1 level in tumor of BALB mouse allografted with mouse EAC cells at 3 mg/kg, ip for 5 days competitive ELISA relative to control; assay type: functional, Ehrlich; set-up: scale not given: the % may be the effect or the level left; conditions: route intraperitoneal
Method in brief: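 Mice bearing s.c. Ehrlich tumours (2×10^5 EAC cells, grown 2 wk) were given daily i.p. saline, 3 or 6 mg/kg for 5 days. Tumours were excised, washed in cold saline and blotted, and a 10% homogenate was made in phosphate buffered saline. Cyclin D1 was measured by competitive ELISA with samples in duplicate. Mean ± SEM, n = 6.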

K562 = assay: Growth inhibition of human K562 cells at 10 uM after 48 hrs by sulforhodamine B assay relative to control; assay type: functional; conditions: K562, 48 h, read-out: GI; method in brief: as §1
786-0 = assay: Growth inhibition of human 786-0 cells at 10 uM after 48 hrs by sulforhodamine B assay relative to control; assay type: functional; conditions: 786-0, 48 h, read-out: GI; method in brief: as §1
IGROV-1 = assay: Growth inhibition of human IGROV1 cells at 10 uM after 48 hrs by sulforhodamine B assay relative to control; assay type: functional; conditions: IGROV-1, 48 h, read-out: GI; method in brief: as §1
[3] = Growth inhibition of human UACC257 cells at 10 uM after 48 hrs by sulforhodamine B assay relative to control; assay type: functional; conditions: UACC-257, 48 h, read-out: GI
Method in brief: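 NCI-60 primary single-dose screen at 10 µM with continuous 48 h exposure. Cell viability/growth read by sulforhodamine B protein staining. Reported as percent growth inhibition relative to untreated cells.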

HT-29 = assay: Growth inhibition of human HT-29 cells at 10 uM after 48 hrs by sulforhodamine B assay relative to control; assay type: functional; conditions: HT-29, 48 h, read-out: GI; method in brief: as §1
Mus musculus [4] = assay: Increase in GSK-3beta level in tumor of BALB mouse allografted with mouse EAC cells at 3 mg/kg, ip for 5 days by competitive ELISA relative to control; assay type: functional, Ehrlich; conditions: route intraperitoneal
Method in brief: (§2)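 Female BALB mice bearing subcutaneous EAC tumours (2×10^5 cells in left hind leg, grown 2 wk). Dosed i.p. daily for 5 days; controls received saline. Excised tumours washed in cold saline and homogenised at 10% in PBS. GSK-3β measured by competitive ELISA, samples in duplicate. Change versus untreated controls, mean ± SEM, n = 6.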

Ehrlich [5] = assay: Antitumor activity against mouse EAC cells allografted in BALB mouse assessed as tumor growth inhibition at 3 mg/kg, ip for 5 days relative to control; assay type: functional; conditions: 120 h, route intraperitoneal, read-out: TGI
Method in brief: (§3)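 Female BALB mice; Ehrlich ascites carcinoma cells, 2×10^5 cells/mouse in 0.2 ml saline, injected s.c. into the left hind leg and grown 2 wk. Daily i.p. saline (control), 3 or 6 mg/kg for 5 days. Caliper size V = 0.4×a(b)^2, taken just before the first dose and 24 h after the last. Mean ± SEM, n = 6; ANOVA with Tukey-Kramer.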

Mus musculus [6] = assay: Increase in GSK-3beta level in tumor of BALB mouse allografted with mouse EAC cells at 6 mg/kg, ip for 5 days by competitive ELISA relative to control; assay type: functional, Ehrlich; conditions: route intraperitoneal; method in brief: as §2
NCI-H522 = assay: Growth inhibition of human NCI-H522 cells at 10 uM after 48 hrs by sulforhodamine B assay relative to control; assay type: functional; conditions: NCI-H522, 48 h, read-out: GI
Method in brief: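 NCI-60 primary screen at a single 10 µM dose. Continuous 48 h exposure, with growth or viability estimated by sulforhodamine B protein staining. Reported as percent growth inhibition of treated cells relative to untreated growth.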

Ehrlich [7] = assay: Antitumor activity against mouse EAC cells allografted in ip dosed BALB mouse assessed as tumor growth inhibition administered for 5 days; assay type: functional, organism-based; method in brief: as §3

| Structure (SMILES) | inhibition of growth at 10 µM [1] | inhibition of growth at 10 µM (M14) | Activity (Mus musculus [2]) | inhibition of growth at 10 µM (K562) | inhibition of growth at 10 µM (786-0) | inhibition of growth at 10 µM (IGROV-1) | inhibition of growth at 10 µM [3] | inhibition of growth at 10 µM (HT-29) | Activity (Mus musculus [4]) | inhibition in vivo at 3 mg/kg (Ehrlich [5]) | Activity (Mus musculus [6]) | inhibition of growth at 10 µM (NCI-H522) | TGI (Ehrlich [7]) |
| --- | --- | --- | --- | --- | --- | --- | --- | --- | --- | --- | --- | --- | --- |
| COc1c2occc2c(OC)c2c(=O)c(CN3CCOCC3)c(/C=C/c3ccc(Cl)cc3)oc12 | 95% |  |  |  |  |  |  |  |  |  |  |  |  |
| COc1c2occc2c(OC)c2c(=O)c(CN3CCOCC3)c(/C=C/c3ccc(N(C)C)cc3)oc12 |  | 63% | 40.6% | 84% | 95% | 78% | 76% | 82% | 101.5% | 62.1% | 197.2% | 84% | Dose-dependent effect |
